In the library only some 2.7% were active in any assay of this set; here they are far more common.
NR1D1 modulator: modulates human Rev-erb alpha binding to DNA. P20393. Rev-erbα–FITC-DNA binding, fluorescence polarization, 90 min. activity, % at 10 µM. 370,000 tested, 0.79% active;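 active = activity above about 14%, limit read from the data; passing the limit was not always enough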;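 also: 0% = DMSO wells with 35 nM protein and 100% = DMSO wells with 750 nM protein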
Target sequence (P20393 whole entry, looked up): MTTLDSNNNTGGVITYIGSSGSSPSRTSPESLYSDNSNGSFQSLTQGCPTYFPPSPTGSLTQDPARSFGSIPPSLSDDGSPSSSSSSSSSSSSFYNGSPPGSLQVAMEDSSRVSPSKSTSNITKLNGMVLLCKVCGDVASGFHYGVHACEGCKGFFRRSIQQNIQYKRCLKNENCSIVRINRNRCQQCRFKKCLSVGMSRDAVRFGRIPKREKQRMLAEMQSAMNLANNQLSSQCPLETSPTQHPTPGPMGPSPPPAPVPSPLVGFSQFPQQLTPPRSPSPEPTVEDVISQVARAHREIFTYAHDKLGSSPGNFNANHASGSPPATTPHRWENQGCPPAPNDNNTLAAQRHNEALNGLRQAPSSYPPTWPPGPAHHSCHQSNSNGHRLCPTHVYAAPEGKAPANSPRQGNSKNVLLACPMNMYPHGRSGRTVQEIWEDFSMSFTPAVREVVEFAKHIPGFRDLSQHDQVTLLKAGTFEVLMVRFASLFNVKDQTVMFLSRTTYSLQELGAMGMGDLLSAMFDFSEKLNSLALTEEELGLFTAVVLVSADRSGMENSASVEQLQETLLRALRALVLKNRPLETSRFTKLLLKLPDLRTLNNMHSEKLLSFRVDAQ
PG9 binder: binds the HIV-1 gp120 antibody PG9; 360,000 tested, 0.43% active; TR-FRET gp120-PG9 antibody binding; inhibition, % at 6.7 µM; in the data active = inhibition above about 8.5%
MC4R antag cAMP: blocks human MC4R cAMP signaling; MC4R-expressing cells, MTII-stimulated cAMP, LANCE TR-FRET; 360,000 tested, 0.48% active; inhibition, % at 6.5 µM; AID 540295;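 active = inhibition above its plate's cutoff, the mean of tested wells on that plate plus 3 SD, cut at about 29% in these data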;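 also: 0% = Melanotan II alone and 100% = Melanotan II plus saturating MCL0020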
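Material: U2OS-MC4R stable cell line | Reagent: Melanotan II challenge after compound preincubation | Doses: One concentration, 6.5 µM nominal | Incubation: 30-min compound preincubation, 1-h Melanotan II challenge, 1-h detection, room temperature | Signal: TR-FRET cAMP assay | Replicates: One well per compound, no replicates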
NR2E3 ag-1: activates human photoreceptor nuclear receptor NR2E3 | Q9Y5X4 | GST-NR2E3/biotin-RetCOR TR-FRET, 1536-well | inhibition of corepressor binding, % at 4.78 µM | 320,000 tested, 0.12% active | AID 2300;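 active = percent inhibition above the cutoff of mean plus 3 SD of all tested compounds, set per screening campaign, cut at about 20% in these data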;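 also: 0% = DMSO wells and 100% = biotin wells as full block of FRET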
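Material: NR2E3–RetCOR corepressor complex / Amount: 1.35 nM GST-NR2E3 / Medium: Tris pH 7.5 / Compound: single nominal compound dose of 4.8 µM / Incubation: 5 h at 4 °C / Technique: TR-FRET, Eu(K)-anti-GST donor, streptavidin-D2 acceptor, ex 340, em 617/671 nm / Read-out basis: percent loss of FRET ratio relative to control wells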
MC4R barr agon: human MC4R agonism via beta-arrestin. U2OS MC4R beta-arrestin complementation, luminescence; percent of melanotan II response, DMSO zero. activation, % at 8.9 µM. 360,000 tested, 0.98% active. AID 540308;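 active = activation above a per-plate cutoff, the mean activation of sample wells on that plate plus 3 SD, cut at about 8% in these data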
NR2E3 ag-2: activates human NR2E3 receptor. Q9Y5X4. CHO-S Gal4-NCOR/VP16-NR2E3 two-hybrid, luciferase. inhibition of corepressor binding, % at 3.98 µM. 360,000 tested, 0.35% active;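 active = inhibition above the mean of all tested compounds plus 3 SD, cut at about 70% in these data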;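 also: 0% = DMSO with NR2E3 transfected cells and 100% = cells lacking NR2E3 construct; higher means lower luciferase signal from less NR2E3 corepressor binding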
NR2E3 ag confirm: NR2E3 agonism confirmed in two-hybrid assay; shares compounds with NR2E3 ag-2; CHO-S mammalian two-hybrid NR2E3-NCOR, luciferase luminescence; inhibition, % at 3.98 µM; 2,300 tested, 51% active; AID 624378;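 active = average inhibition above a cutoff equal to the mean inhibition of all tested compounds plus one SD, cut at about 70% in these data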;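 also: 0% = DMSO in NR2E3 cells and 100% = DMSO in cells lacking NR2E3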
GAL4-VP16 luc: counter-screen for NR2E3 agonists: GAL4-VP16 reporter inhibitors; shares compounds with NR2E3 ag-2; CHO-S GAL4-VP16 luciferase reporter, luminescence; inhibition, % at 3.98 µM; 2,300 tested, 29% active;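 active = mean inhibition above a cutoff equal to the average over all tested compounds plus one standard deviation, cut at about 70% in these data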;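 also: luciferase from a UAS reporter driven by GAL4-VP16 transactivation; 0% = DMSO with VP16-transfected cells and 100% = DMSO with cells lacking VP16; higher means less reporter light so more repression of VP16 activity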
Starred values were filed as active, the others as inactive; · = no result given.

SMILES	NR1D1 modulator	PG9 binder	MC4R antag cAMP	NR2E3 ag-1	MC4R barr agon	NR2E3 ag-2	NR2E3 ag confirm	GAL4-VP16 luc
Cc1nc(NC2CCCC2)c2nnn(Cc3ccccc3)c2n1	0.0	·	·	·	·	·	·	·
C=CCNC(=S)NNC(=O)c1ccc([N+](=O)[O-])cc1	5.3	-1.9	20.4	1.6	-1.4	-3.4	·	·
COc1ccc(NC(=O)Nc2cnccn2)c(OC)c1	-2.2	-1.4	8.5	-1.5	-0.2	-8.6	·	·
COc1ccc(CNC(=O)c2cccc3c(-c4cccc(C(N)=O)c4)coc23)cc1OC	1.7	0.2	7.0	·	0.4	52.9	64.3	57.0
O=c1oc2ccccc2n1CSC1=NCCS1	-1.4	-0.4	-6.3	1.4	-1.7	-3.6	·	·
CCOP(=O)(OCC)C(NC(=O)Nc1ccc(Cl)cc1)c1ccccc1 (centres undefined)	-5.0	-2.0	7.1	1.9	-1.9	-0.7	·	·
COc1ccc(CN2CC(C(=O)NCCCN3CCN(Cc4ccccc4)CC3)CC2=O)cc1 (centres undefined)	·	·	9.5	-4.5	-0.9	-5.4	·	·
COc1ccc(CCNc2nc(-c3ccccn3)cs2)cc1OC	2.4	-0.8	10.2	-1.4	-1.5	68.3	10.3	-39.7
CC[C@@H](C(=O)[C@@H](C)[C@@H](O)[C@H](C)CCc1ccc(C)c(O)c1C(=O)O)[C@H]1O[C@](CC)([C@H]2CC[C@](O)(CC)[C@H](C)O2)C[C@@H]1C	0.2	-1.1	6.1	1.5	88.5*	103.5*	97.7*	90.7*
COc1ccc(C(=O)/C=C2\Sc3ccccc3N2C)cc1	1.1	-3.4	-7.5	-2.4	4.3	-152.5	·	·
O=C(c1cc(S(=O)(=O)N2CCOCC2)ccc1Cl)N1CCC(Cc2ccccc2)CC1	-2.1	-0.4	8.8	-1.9	-1.9	57.0	26.7	7.1
Clc1ccc2c(NCc3ccco3)ncnc2c1	-2.1	-1.5	2.3	0.7	-1.7	54.4	44.6	43.1
OC[C@@H]1CN(Cc2ccc(-c3ccccc3)cc2)C[C@H](n2cnc3c(NCc4ccco4)ncnc32)O1	-0.2	0.3	7.8	·	-0.8	69.9	75.0*	39.0
Cc1nc(-c2ccccn2)nc(N(C)c2ccccc2)c1Cl	4.9	0.0	-3.8	0.0	-0.3	105.4*	38.7	17.1
CC(=O)O[C@H]1C[C@@H](n2cnc3c(Cl)ncnc32)[C@@H]2OC(C)(C)O[C@@H]21	3.8	-1.1	·	·	·	·	·	·
Cc1ccc(C(O)c2ncc(-c3ccc4ccccc4c3)[nH]2)cc1 (centres undefined)	9.5	-0.9	10.5	·	0.3	-48.3	·	·
O=S(=O)(Nc1cccc2cccnc12)c1ccccc1	6.3	-0.4	0.5	-0.1	-4.2	85.8*	18.1	3.6
O=C(C1=C(O)C(=O)N(CCN2CCOCC2)C1c1cccc(O)c1)c1cc2ccccc2o1 (centres undefined)	2.1	3.2	9.7	·	-2.4	-29.9	·	·
COc1ccc(-n2ncc3c(N(C)C4CCCCC4)ncnc32)cc1	-5.9	-0.4	4.0	8.7	2.9	79.2*	60.5	37.5
Cc1ccc(C(=O)NCCN2C3=NC[C@@H](Cc4ccccc4)N3C[C@H]2Cc2ccc(O)cc2)cc1Br	4.9	-1.4	7.6	-0.9	3.1	-16.1	·	·
CC1(C)Oc2ccc3ccc(=O)oc3c2/C(=C/N)C1=O	1.5	-2.4	4.0	-0.8	0.3	-9.3	·	·
Cc1cccc(NC(=O)Nc2ccc(Oc3c(F)c(F)c(F)c(F)c3F)cc2)c1	6.6	1.1	4.4	-0.8	2.3	-5.1	·	·
Cc1cccc(C(=O)N[C@H](C(=O)OCC(=O)NC(=O)c2cccn2C)C(C)C)c1	3.1	-0.5	15.8	-4.2	-1.7	5.9	·	·
O=C(C(=Cc1ccccc1)CN1CCCCC1)c1ccccc1	-1.7	-1.4	19.0	·	-1.4	93.3*	101.1*	46.9
Cc1cc(NC(=O)CSc2nnnn2-c2ccccc2C)no1	2.4	-0.8	-1.7	2.6	-3.0	-10.0	·	·
SMILES	NR1D1 modulator	PG9 binder	MC4R antag cAMP	NR2E3 ag-1	MC4R barr agon	NR2E3 ag-2	NR2E3 ag confirm	GAL4-VP16 luc
COC(=O)c1ccccc1NC(=O)CSc1n[nH]c(CC(C)C)n1	-2.9	0.3	11.5	4.1	1.4	-3.3	·	·
COC(=O)c1cccc(CSc2nc(-c3ccccc3)c(C#N)c(=O)[nH]2)c1	4.9	0.1	8.8	8.0	-1.5	-10.7	·	·
N#C/C(=N\Nc1ccc(Cl)c(Cl)c1)C(=O)C1CC1	3.6	1.0	9.7	7.3	1.6	79.7*	99.5*	55.3
COC(=O)c1ccc(NC(=O)c2ccc3c(c2)OCO3)cc1	3.6	1.0	-2.2	2.1	-0.7	-61.5	·	·
COc1ccccc1Cn1c(=S)[nH]c2ccc(Br)cc2c1=O	10.9	-2.5	6.1	-2.3	1.2	-9.1	·	·
O=C(CNC1CCCCCC1)Nc1ccc(N2CCCC2)cc1	·	·	·	-3.3	·	·	·	·
CCCC(=O)c1ccc(N2CCN(C(=O)c3ccccc3Br)CC2)c(F)c1	0.6	-1.2	3.4	0.5	1.8	83.6*	73.7*	67.7
OC[C@@H]1CN(Cc2ccc(-c3ccccc3)cc2)C[C@H](n2cnc3c(NCc4ccncc4)ncnc32)O1	8.4	4.1	8.7	·	-0.8	54.9	74.2*	52.7
O=C1OCCN1C(=O)[C@H]1[C@H](c2ccc([N+](=O)[O-])cc2)C(c2ccc(F)cc2)=NN1c1ccccc1	-3.2	-0.1	20.5	·	1.2	-5.2	·	·
CCc1ccc(NC(=O)c2cccc(C(=O)Nc3ccc(CC)cc3)n2)cc1	-5.4	-2.5	7.0	0.8	3.6	-21.6	·	·
Clc1c(Cl)c(Cl)c2n[nH]nc2c1Cl	-0.7	1.9	13.8	-4.1	-0.2	64.0	96.4*	80.9*
COc1cccc(-c2cnc3c(NC(C)=O)cc(-c4ccc(OC)c(OC)c4)cn23)c1	2.9	-0.1	7.1	·	7.1	-6.1	·	·
O=C(NCc1cccnc1)/C(=C/c1ccc(-c2ccc(Cl)cc2)o1)S(=O)(=O)c1ccccc1	2.0	-1.7	3.9	-0.8	0.2	89.9*	47.4	-31.5
CN1CCN(C2=C(Cl)C(=O)N(c3ccc(Cl)cc3)C2=O)CC1	·	·	-2.3	-0.6	3.5	-13.0	·	·
CCN(CC)c1ccc(/C=c2\sc3nc4ccccc4n3c2=O)c(O)c1	10.3	-0.4	0.5	·	-1.4	58.4	78.9*	60.3
Cc1cc(C(=O)COC(=O)c2ccc(O)cc2O)c(C)n1-c1ccc(OC(F)F)cc1	3.2	-0.9	6.5	·	8.1	54.8	3.1	25.0
Cc1ccc(NC(=O)C(C)c2cccc(C(=O)c3ccccc3)c2)cc1O (centres undefined)	-4.6	0.9	5.8	0.7	0.5	64.9	94.6*	80.1*
O=C(Nc1nc(-c2ccccn2)cs1)c1ccc(Cl)s1	8.7	-3.9	-3.6	2.2	-0.4	11.3	·	·
Cc1ccc(Nc2nc(N)c([N+](=O)[O-])c(N3CCOCC3)n2)cc1C	0.9	-0.1	18.8	-2.4	-0.2	47.6	5.9	-17.8

High-throughput results deposited in PubChem BioAssay by several laboratories.
